Here are results for 28 compounds from ChEMBL document CHEMBL1773067.

The target in data set [1] is T1, Phosphotyrosine-protein phosphatase PTPB (Mycobacterium tuberculosis) (UniProt P96830).
T1 sequence (whole entry): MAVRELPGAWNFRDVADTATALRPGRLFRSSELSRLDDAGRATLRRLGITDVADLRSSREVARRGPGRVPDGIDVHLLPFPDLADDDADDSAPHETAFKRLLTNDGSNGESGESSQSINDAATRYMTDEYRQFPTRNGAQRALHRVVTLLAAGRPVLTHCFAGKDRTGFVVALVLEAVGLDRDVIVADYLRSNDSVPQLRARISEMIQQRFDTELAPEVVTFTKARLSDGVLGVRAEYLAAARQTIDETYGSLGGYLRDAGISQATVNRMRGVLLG
Description: Inhibition of Mycobacterium tuberculosis N-terminal His6-tagged PTPB at 20 uM using pNPP as substrate.

For data set [2], the target named is T1, Phosphotyrosine-protein phosphatase PTPB (Mycobacterium tuberculosis). Description: Inhibition of Mycobacterium tuberculosis PTPB expressed in mouse RAW 264.7 cells assessed as restoration of IFN gamma-induced ERK1/ERK2 phosphorylation at 10 uM after 30 mins by Western blotting. Type of data set: cell-based. The essentials:
(§1)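 RAW 264.7 macrophages (DMEM, 10% FBS, 37°C, 5% CO₂) stably expressing HA-tagged mPTPB (electroporation, G418 0.5 mg/ml selection 2 weeks). Cells at 80% confluency lysed in Triton X-100 buffer with phosphatase/protease inhibitors; pERK1/2 detected by western blot.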
(In western blotting, separated proteins are transferred to a membrane and probed.)

The target in data set [3] is T2, Phosphotyrosine-protein phosphatase PTPB (Mycobacterium tuberculosis, UniProt P96830).
T2 sequence (P96830 whole entry): T1 sequence (whole entry)
Description: Inhibition of Mycobacterium tuberculosis N-terminal His6-tagged PTPB preincubated with compound for 30 mins before pNPP substrate addition by microplate spectrophotometer analysis.

Data set [4] deals with T2, Phosphotyrosine-protein phosphatase PTPB. In words: Inhibition of Mycobacterium tuberculosis N-terminal His6-tagged PTPB.
For data set [5] the target is unchanged. Description: Competitive inhibition of Mycobacterium tuberculosis N-terminal His6-tagged PTPB assessed as production of p-nitrophenol from pNPP substrate by Lineweaver-Burk plot analysis.
Data set [6] shares this target. In words: Inhibition of Mycobacterium tuberculosis PTPB expressed in Escherichia coli after 5 mins by microplate spectrophotometer analysis.
Data set [7] addresses T1, Phosphotyrosine-protein phosphatase PTPB (Mycobacterium tuberculosis). In words: Inhibition of Mycobacterium tuberculosis PTPB expressed in mouse RAW 264.7 cells assessed as restoration of IFN gamma-induced ERK1/ERK2 phosphorylation after 30 mins by Western blotting. Type of data set: cell-based. The gist of the method:
as §1

The target of data set [8] is T2, Phosphotyrosine-protein phosphatase PTPB. In words: Non-competitive inhibition of Mycobacterium tuberculosis N-terminal His6-tagged PTPB assessed as production of p-nitrophenol from pNPP substrate by Lineweaver-Burk plot analysis.
The target in data set [9] is T1, Phosphotyrosine-protein phosphatase PTPB (Mycobacterium tuberculosis). As to conditions: RAW, 5 to 10 uM.
In data set [10] the test system is Mycobacterium tuberculosis. In words: Potentiation of IFN-gamma-induced antimycobacterial activity against Mycobacterium tuberculosis Erdman ATCC 35801 infected in mouse J774A.1 cells assessed as decrease in bacterial load at 10 uM after 7 days. The format is functional, organism-based. The essentials: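 J774A.1 macrophages on cover slips infected 1 h at 37°C with M. tuberculosis Erdman (1-3 x10⁵ CFU/ml), rinsed, 16 h at 37°C/5% CO₂, then compound 10 µM with amikacin and IFN-γ 50 U/mL; triplicates. After 7 days cells lysed with 0.25% SDS, dilutions plated on 7H11 agar, colonies counted after 2-3 weeks.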

In data set [11] the test system is J774.A1. Description: Cytotoxicity at mouse J774A1 cells up to 100 uM after 72 hrs by MTS assay. The format is cell-based. As to conditions: j774.a1, 72 h. The gist of the method: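 J774A.1 cells exposed 72 h; viability from MTS conversion to formazan.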
Data set [12] has as its system Mycobacterium tuberculosis. In words: Antimycobacterial activity against Mycobacterium tuberculosis Erdman ATCC 35801 after 7 days by microplate alamar blue assay. Type of data set: functional. The conditions noted are these: Erdman ATCC 35801, 168 h. The essentials:
(§2)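 MABA read-out after 7 day incubation in Middlebrook 7H12 medium against replicating M. tuberculosis cultures.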
(In general: Resazurin is reduced to fluorescent resorufin, in cell work by metabolically active cells.)

In data set [13] the test system is Mycobacterium tuberculosis. Description: Antimycobacterial activity against Mycobacterium tuberculosis H37Rv after 7 days by microplate alamar blue assay. Type of data set: functional. The conditions noted are these: 168 h. The gist of the method:
as §2

In data set [14] the target is T1, Phosphotyrosine-protein phosphatase PTPB (Mycobacterium tuberculosis). Description: Inhibition of Mycobacterium tuberculosis PTPB expressed in mouse RAW 264.7 cells assessed as restoration of IFN gamma-induced ERK1/ERK2 phosphorylation at 15 uM after 30 mins by Western blotting. The format is cell-based. The essentials: as §1

The source made the active and inactive calls. The rule behind the calls is not given here.

On to `CNS(=O)(=O)c1ccc2c3c(cccc13)C(=O)N2`, for which the inhibition entry in data set [1] was “inactive”.

Regarding `NS(=O)(=O)c1ccc2c3c(cccc13)C(=O)N2`, the inhibition result in data set [1] and in [2] was “inactive” throughout.

With `O=C1Nc2ccc(S(=O)(=O)N(CCO)CCO)c3cccc1c23`, in [1], the inhibition entry was “inactive”.

For the compound `CC(NC(=O)C(=O)N1CCCCC1)C(c1cccs1)N1CCN(C)CC1` (configuration not stated), in [1], the inhibition entry is “inactive”.

With `CC(NS(=O)(=O)c1ccc2c3c(cccc13)C(=O)N2)C1C2CC3CC(C2)CC1C3` (configuration not stated), in data set [1], the inhibition result is “inactive”.

With `O=C1Nc2ccc(S(=O)(=O)NCCO)c3cccc1c23`, in [1], the inhibition result is “inactive”.

For `CC(NC(=O)C(=O)N1CCCCC1)C(c1cccs1)N1CCN(c2ccccc2)CC1` (configuration not stated), the inhibition entry in [1] is “inactive”.

As for `O=C1Nc2ccc(S(=O)(=O)NCc3ccccc3)c3cccc1c23`, the inhibition entry in data set [1] was “inactive”.

`O=C1Nc2ccc(S(=O)(=O)N3CCOCC3)c3cccc1c23`: the inhibition entry in data set [1] was “inactive”.

For `COc1ccc(N2CCN(C(c3cccs3)C(C)NC(=O)C(=O)N3CCCC3)CC2)cc1` (configuration not stated), the inhibition entry in [1] is “inactive”.

By IC50 is commonly meant the concentration that gives 50% inhibition. For the compound `O=C1Nc2ccc(S(=O)(=O)Nc3ccc4oc5c(c4c3)CCCC5)c3cccc1c23`, the results for the IC50 in data set [3] and in data set [4] were 10.8 µM and 10.3 µM, respectively.

In the case of `COc1ccccc1CNC(=O)C(=O)NC(C)C(c1cccs1)N1CCN(c2ccc(F)cc2)CC1` (configuration not stated), the IC50 in data set [3] stood at 15.8 µM; in [4], 11.4 µM.

Turning to `Cc1cccc(NS(=O)(=O)c2ccc3c4c(cccc24)C(=O)N3)c1C`, the inhibition result in data set [1] is “inactive”.

As to `CCN1CCN(C(c2cccs2)C(C)NC(=O)C(=O)NCCc2c[nH]c3ccccc23)CC1` (configuration not stated), in data set [1], the inhibition entry is “inactive”.

In general, Ki refers to the dissociation constant of the complex between target and ligand, obtained from inhibition or displacement. For `CC(NC(=O)C(=O)NCc1cccnc1)C(c1cccs1)N1CCN(c2ccc(F)cc2)CC1` (configuration not stated), the Ki in [5] was found to be 4 µM. For the same compound, the values for the IC50 in data set [3], in [6] and in data set [4] were 14 µM, 11.5 µM and 9.1 µM, respectively. The inhibition entry in [7] is “Dose-dependent effect”.

On to `Cc1ccccc1NS(=O)(=O)c1ccc2c3c(cccc13)C(=O)N2`, for which the inhibition entry in [1] was “inactive”.

`CCN1CCN(C(c2cccs2)C(C)NC(=O)C(=O)N2CCOCC2)CC1` (configuration not stated): the inhibition result in [1] was “inactive”.

In the case of `CC(NC(=O)C(=O)NCCc1c[nH]c2ccccc12)C(c1cccs1)N1CCN(c2ccc(F)cc2)CC1` (configuration not stated), the IC50 in data set [3] was found to be 17.5 µM; in data set [4], 12.1 µM.

Turning to `CC(NC(=O)C(=O)NCc1ccc2c(c1)OCO2)C(c1cccs1)N1CCN(c2ccccc2)CC1` (configuration not stated), the IC50 worked out at 25.1 µM in [3] and 30.4 µM in [4].

Take `CC(NC(=O)C(=O)N1CCCCC1)C(c1cccs1)N1CCN(c2ccc(F)cc2)CC1` (configuration not stated): the inhibition result in [1] was “inactive”.

`CC(NC(=O)C(=O)NCc1ccco1)C(c1cccs1)N1CCN(C)CC1` (configuration not stated): the inhibition result in [1] is “inactive”.

For `Cc1oc2ccc(NS(=O)(=O)c3ccc4c5c(cccc35)C(=O)N4)cc2c1C(=O)OC(C)C`, the inhibition result in data set [1] was “inactive”.

On to `O=C1Nc2ccc(S(=O)(=O)Nc3cc(Cl)c(O)c4ccccc34)c3cccc1c23`, for which the half-inhibitory concentration (IC50) in data set [3] stood at 12.8 µM; in [4] it was 15.5 µM.

For the compound `CCCCCOC(=O)c1c(C)oc2ccc(NS(=O)(=O)c3ccc4c5c(cccc35)C(=O)N4)cc12`, the half-inhibitory concentration (IC50) in [3] came out at 20.8 µM; in data set [4], 21.1 µM.

As for `CCCCCCCOC(=O)c1c(C)oc2ccc(NS(=O)(=O)c3ccc4c5c(cccc35)C(=O)N4)cc12`, the IC50 is 22.8 µM in data set [3] and 19.5 µM in data set [4].

As usually defined, the MIC is the lowest concentration that inhibits growth of the organism. Low readings indicate inhibition by little substance, high ones a need for much substance. Regarding `CCCCc1ccc(NS(=O)(=O)c2ccc3c4c(cccc24)C(=O)N3)cc1`, in [8], the Ki came to 1.1 µM. The figures for the IC50 in [3], in data set [6] and in data set [4] were 1.4 µM, 1.3 µM and 1.2 µM, respectively. Further, in [9], the inhibition entry is “Active”. Also, in data set [10], the result was Active. In addition, the Activity result in data set [11] is on record as “Non-toxic”. The MIC in data set [12] and in [13] was greater than 100 µM in each case.

With `COc1ccc(N2CCN(C(c3cccs3)C(C)NC(=O)C(=O)NCc3ccco3)CC2)cc1` (configuration not stated), the inhibition constant Ki in data set [5] amounted to 3.2 µM. Also, the values for the IC50 in data set [3], in data set [6] and in [4] were 6.3 µM, 5.6 µM and 4.8 µM, respectively. For the same compound, the outcome in [10] was Active. The Activity entry in data set [11] is “Non-toxic”. The MIC in [12] and in [13] was greater than 100 µM throughout. Further, the inhibition result in data set [7] is “Dose-dependent effect”.

Consider `COc1ccc(N2CCN(C(c3cccs3)C(C)NC(=O)C(=O)N3CCCCC3)CC2)cc1` (configuration not stated), for which the inhibition entry in [1] and in [14] was “inactive” each time.
